Reference: ChEMBL document CHEMBL5260793, “Novel pyrazolo[3,4-d]pyrimidine with 4-(1H-benzimidazol-2-yl)-phenylamine as broad spectrum anticancer agents: Synthesis, cell based assay, topoisomerase inhibition, DNA intercalation and bovine serum albumin studies” (Eur J Med Chem, 2017)
The source made the active and inactive calls. The rule behind the calls is not given here.

Tests used:
[1] = system: Panel renal (Carcinoma cell lines); assay: Anticancer activity against human Panel renal (Carcinoma cell lines) assessed as lethality incubated for 48 hrs by Sulphorhodamine B assay; assay type: functional
[2] = target: Albumin (Bos taurus, UniProt P02769); assay: Binding affinity to bovine serum albumin assessed as decrease in fluorescence intensity at pH 7.4 at 0 to 30 uM by fluorescence quenching method; conditions: cattle
[3] = system: Panel breast (Carcinoma cell lines); assay: Anticancer activity against human Panel breast (Carcinoma cell lines) assessed as lethality incubated for 48 hrs by Sulphorhodamine B assay; assay type: functional; conditions: read-out: LC50 (the source's name)
[4] = target: T1, DNA topoisomerase 1 (Homo sapiens) (UniProt P11387); assay: Inhibition of human DNA topoisomerase I mediated supercoiled pHOT1 plasmid DNA relaxation upto 100 uM incubated for 30 mins by ethidium bromide staining based agarose gel electrophoresis analysis
T1 sequence (whole entry): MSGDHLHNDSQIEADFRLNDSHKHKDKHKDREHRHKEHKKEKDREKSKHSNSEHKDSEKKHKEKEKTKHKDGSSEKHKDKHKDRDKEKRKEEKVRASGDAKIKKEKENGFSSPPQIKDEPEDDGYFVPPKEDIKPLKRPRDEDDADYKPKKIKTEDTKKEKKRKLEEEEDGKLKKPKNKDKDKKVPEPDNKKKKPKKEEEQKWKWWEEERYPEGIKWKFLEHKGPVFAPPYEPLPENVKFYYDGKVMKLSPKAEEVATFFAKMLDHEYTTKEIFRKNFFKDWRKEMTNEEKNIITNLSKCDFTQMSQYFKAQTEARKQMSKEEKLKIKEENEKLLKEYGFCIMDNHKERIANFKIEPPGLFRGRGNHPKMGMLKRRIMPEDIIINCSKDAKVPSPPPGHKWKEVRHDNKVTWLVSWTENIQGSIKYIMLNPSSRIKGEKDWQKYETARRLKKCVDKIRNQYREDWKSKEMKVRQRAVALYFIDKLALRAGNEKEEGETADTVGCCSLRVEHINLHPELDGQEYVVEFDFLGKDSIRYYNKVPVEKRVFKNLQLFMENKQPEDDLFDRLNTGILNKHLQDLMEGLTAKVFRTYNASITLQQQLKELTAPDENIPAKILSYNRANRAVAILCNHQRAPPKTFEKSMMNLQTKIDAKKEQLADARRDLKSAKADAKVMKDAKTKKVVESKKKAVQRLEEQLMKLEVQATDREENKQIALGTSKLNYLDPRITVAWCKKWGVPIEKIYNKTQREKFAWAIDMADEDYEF

[5] = system: Panel CNS (Carcinoma cell lines); assay: Anticancer activity against human Panel CNS (Carcinoma cell lines) assessed as lethality incubated for 48 hrs by Sulphorhodamine B assay; assay type: functional
[6] = system: Panel prostate (Carcinoma cell lines); assay: Anticancer activity against human Panel prostate (Carcinoma cell lines) assessed as lethality incubated for 48 hrs by Sulphorhodamine B assay; assay type: functional
[7] = system: Panel CNS (Carcinoma cell lines); assay: Anticancer activity against human Panel CNS (Carcinoma cell lines) assessed as cell growth inhibition incubated for 48 hrs by Sulphorhodamine B assay; assay type: functional
Procedure, shortened: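 NCI-60 five-dose screen. Cells in RPMI 1640 with 5% FBS and 2 mM L-glutamine were plated at 5,000–40,000 cells/well and held 24 h before dosing. Compounds came from DMSO stocks and were given at five concentrations (10-fold or ½-log dilutions) for 48 h at 37 °C. Adherent cells were TCA-fixed and stained with SRB; A515 was read. GI50 was set from growth = 50% and TGI from Ti = Tz, using Tz/C/Ti.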

Sequence of Albumin (P02769 whole entry): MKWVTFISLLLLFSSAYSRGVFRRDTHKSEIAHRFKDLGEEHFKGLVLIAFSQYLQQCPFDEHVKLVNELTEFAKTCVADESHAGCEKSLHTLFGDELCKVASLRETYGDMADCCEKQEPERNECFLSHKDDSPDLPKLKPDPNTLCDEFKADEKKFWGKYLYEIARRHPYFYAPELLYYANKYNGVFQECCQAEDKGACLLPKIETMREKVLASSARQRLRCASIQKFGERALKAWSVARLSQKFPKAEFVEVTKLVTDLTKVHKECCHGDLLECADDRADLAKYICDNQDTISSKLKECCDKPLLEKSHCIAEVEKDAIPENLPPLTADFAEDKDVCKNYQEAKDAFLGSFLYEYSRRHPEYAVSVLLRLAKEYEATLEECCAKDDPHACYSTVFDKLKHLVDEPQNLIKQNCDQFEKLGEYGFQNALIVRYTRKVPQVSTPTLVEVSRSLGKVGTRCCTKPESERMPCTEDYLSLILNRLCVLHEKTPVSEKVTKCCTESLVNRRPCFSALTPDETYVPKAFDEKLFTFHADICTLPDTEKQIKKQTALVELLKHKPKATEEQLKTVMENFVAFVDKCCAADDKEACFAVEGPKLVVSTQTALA

Structure (SMILES)	LC50 (50% lethal concentration) [1] [µM]	Activity [2]	CC50 [3] [µM]	inhibition [4]	LC50 (concentration killing 50% of cells) [5] [µM]	LC50 [6] [µM]	GI50 [7] [µM]
Fc1ccc(Nc2nc(Nc3ccc(-c4nc5ccccc5[nH]4)cc3)c3cn[nH]c3n2)cc1	18.2	Active	19	inactive	20.4	9.22	2.06
OCCN1CCN(c2nc(Nc3ccc(-c4nc5ccccc5[nH]4)cc3)c3cn[nH]c3n2)CC1	5.85	Active	7.02	inactive	5.72	5.97	1.47
